Hits are enriched below; roughly 11% of the tested compounds scored in any of these assays.
S1P3 ag = agonists of human S1P3 receptor; Q99500; S1P3 NFAT-BLA reporter cells, agonism, FRET ratio; relative to 1 µM S1P, basal subtracted; activation, % at 4.5 µM; 0.1% of 60,000 active;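 active = activation above the screen-wide mean plus 3 SD, cut at about 4.5% in these data, passing the limit was not always enough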
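Material: Human S1P3 NFAT-BLA reporter CHO cells | Incubation: Overnight plating, 4 h compound 37 °C, 2 h substrate RT | Signal: FRET β-lactamase substrate fluorescence, excitation 405 nm, 460/535 nm emission ratio, background-subtracted | Compound: 4.5 µM final, single dose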
M1 antag = antagonists of rat M1 muscarinic receptor. CHO-M1 cells, Fluo-4 calcium, ACh EC80 antagonist mode; hits give low values. B-score at 10 µM. 3.4% of 64,000 active;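 active = calcium fluorescence response, raw or row-and-column corrected B-score, differing from the plate sample mean either way at a set confidence level, mostly lower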
D1 allo mod = allosteric modulators of human D1 dopamine receptor | P21728 | HEK293 D1, CRE-luciferase, dopamine EC30 potentiation; actives deviate in either direction | B-score at 10 µM | 5.9% of 58,000 active | AID 641;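 active = luminescence count or its row- and column-corrected plate score outside the 99.7% band of the plate's sample wells, on either side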
M1 ag = activates the M1 muscarinic receptor; CHO-M1 cells, Fluo-4 calcium fluorescence, agonist mode; hits give high values; B-score at 10 µM; 3% of 64,000 active; AID 626;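 active = fluorescence rise, raw or as B-score row- and column-corrected plate score, outside the 99.7% band of its plate's samples, either direction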
TNAP act DEA = activators of human TNAP at intermediate phosphate acceptor | purified TNAP, CDP-star luminescence, 100 mM DEA, 30 min; hits give high values; scale: 0 levamisole-inhibited, 1 vehicle-only enzyme | activation factor at 20 µM | 64,000 tested, under 10 active | AID 813;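 active = activation factor of at least 2 at 20 µM, relative to controls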
Target sequence (P05186 whole entry, looked up): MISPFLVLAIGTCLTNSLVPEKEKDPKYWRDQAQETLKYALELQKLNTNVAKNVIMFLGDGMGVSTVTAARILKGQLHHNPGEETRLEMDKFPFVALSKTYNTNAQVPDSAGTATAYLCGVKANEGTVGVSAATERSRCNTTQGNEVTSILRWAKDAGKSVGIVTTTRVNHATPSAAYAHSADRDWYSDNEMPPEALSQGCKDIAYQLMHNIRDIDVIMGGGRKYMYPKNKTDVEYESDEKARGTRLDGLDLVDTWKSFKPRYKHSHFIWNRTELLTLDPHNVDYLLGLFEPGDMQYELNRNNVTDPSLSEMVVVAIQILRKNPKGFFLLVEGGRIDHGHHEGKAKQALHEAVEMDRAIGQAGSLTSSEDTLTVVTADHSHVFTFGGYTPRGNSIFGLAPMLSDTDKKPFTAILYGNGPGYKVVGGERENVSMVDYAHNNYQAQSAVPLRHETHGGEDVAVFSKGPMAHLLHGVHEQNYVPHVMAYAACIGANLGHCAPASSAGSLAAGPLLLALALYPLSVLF
S1P1 ag pot = S1P1 (human) agonism or agonism potentiation; S1P1 CRE-bla cells, forskolin, beta-lactamase FRET, potentiator mode; S1P1 agonist co-added at EC20, 2 nM; 100% = saturating reference agonist, 0% = basal; activation, % at 9.5 µM; 0.57% of 56,000 active; AID 449;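 active = activation above a cutoff set at the mean activation of all tested compounds plus 3 SD, cut at about 54% in these data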;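 note: forskolin at 4 µM as EC80 and the EC20 agonist is SEW2871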
M1 antag conf = confirmation of rat M1 muscarinic receptor antagonists | shares compounds with M1 antag | CHO-M1 cells, Fluo-4 calcium, ACh EC80 antagonism; hits give low values | calcium response (max-min fluorescence) at 10 µM | 43% of 1,700 active | AID 677;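 active = calcium response below the same-plate mean of wells given acetylcholine alone at its 80%-effect dose, minus 3 SD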
mGluR4 antag = selectivity test for M1 antagonists: human mGluR4 receptor. 0.9% of 1,700 active. shares compounds with M1 antag. fluorescence response (max-min) at 10 µM. CHO-mGluR4 calcium flux, Fluo-4 fluorescence, glutamate EC80; hits give low values;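 active = fluorescence response below the plate's average for near-maximal glutamate wells, less 3 SD of those wells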;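 note: raw unnormalized fluorescence span taken in the window right after glutamate addition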
Large screens that a line does not name were inactive (follow-up assays come after a bar, where shown).

CCNC(=O)c1cc2c(=O)n3cccc(C)c3nc2n(Cc2ccc(C)cc2)c1=N	M1 antag -2.9 | M1 antag conf inactive | mGluR4 antag inactive
O=C(CCN1C(=O)C2C3C=CC(C3)C2C1=O)Nc1ccc2c(c1)OCO2 (stereo not given)	M1 antag -2.6 | M1 antag conf inactive | mGluR4 antag inactive
C=CCn1c(SCC(=O)NC2CCCCC2)nnc1C(C)NC(=O)c1cccs1 (stereo not given)	none (no result: S1P1 ag pot)
Cc1cc(OCCCCCNCCO)cc(C)c1Cl	M1 antag -3.8 (no result: D1 allo mod) | M1 antag conf inactive | mGluR4 antag inactive
O=C(c1ccco1)N1CCN(CC(=O)N2c3ccccc3CCc3ccccc32)CC1	none (no result: D1 allo mod)
CCOC(=O)N1CCN(C(=O)CSc2nc3c(cnn3-c3ccc(Cl)cc3)c(=O)[nH]2)CC1	none
Cc1ccc(NCc2nnc(SCC(=O)NCCc3ccccc3)n2C)cc1	none
COc1ccc(CCn2c(=N)c(C(=O)NCc3ccco3)cc3c(=O)n4ccccc4nc32)cc1	M1 antag -2.7, D1 allo mod -3.7 | M1 antag conf inactive | mGluR4 antag inactive
CC1NC(=O)N(C)C2NC(=O)N(C)C(c3ccccc3)C12 (stereo not given)	none (no result: D1 allo mod)
Cc1cc2nc(NC3=NCN(CCCN4CCOCC4)CN3)nc(C)c2cc1C	M1 antag -14 | M1 antag conf 22 | mGluR4 antag inactive
Cc1nc(NC2=NCN(CC3CCCO3)CN2)nc2ccccc12 (stereo not given)	M1 antag -8.9 | M1 antag conf 108 | mGluR4 antag inactive
CCOC(=O)c1nnn(CC(=O)Nc2ccccc2OC)c1C(=O)OCC	none (no result: S1P3 ag, S1P1 ag pot)
CCOC(=O)C(C)n1cnc2c(nnn2-c2cccc(Cl)c2)c1=O (stereo not given)	none
CS(=O)(=O)c1ccc2nc(NC(=O)CN3CCN(Cc4ccccc4)CC3)sc2c1	M1 antag -2.5 | M1 antag conf inactive | mGluR4 antag inactive
CCN(CC)C(=O)CSc1nnc(-c2cc3ccccc3cc2O)n1CC	M1 antag -3.4 | M1 antag conf inactive | mGluR4 antag inactive
CCOC(=O)N1CCN(C(=O)c2ccc(CN(c3ccccc3)S(C)(=O)=O)cc2)CC1	none (no result: S1P3 ag, S1P1 ag pot)
CCOc1ccccc1C1C(C#N)=C(SCC(=O)OC)NC(=O)C1C(=O)OC (stereo not given)	M1 antag -2.8 | M1 antag conf inactive | mGluR4 antag inactive
O=C(CCCCCNS(=O)(=O)c1ccc(Br)cc1)NCCN1CCOCC1	none
COC(=O)C1=C(C)N=C2SCCC(=O)N2C1/C=C/c1ccccc1 (stereo not given)	M1 antag -4.5 | M1 antag conf 253 | mGluR4 antag inactive
COC(=O)c1sc(NC(=O)Cc2cccs2)nc1C	none
CCCCOc1ccc(OC(=O)c2cccnc2)cc1	none (no result: D1 allo mod)
CCN1CCN(CCCOc2ccc(-c3ccccc3)cc2)CC1	M1 antag -3.5 | M1 antag conf 197 | mGluR4 antag inactive
COC(=O)c1[nH]c2ccc(Cl)cc2c1NC(=O)CN1CCc2cc(OC)c(OC)cc2C1	none
O=c1c2ccccc2[nH]c(=S)n1CCCN1CCN(C2CCCCC2)CC1	M1 antag -2.3 | M1 antag conf 485 | mGluR4 antag inactive
CCOC(=O)N1CCN(c2ccc(S(=O)(=O)N(Cc3ccccc3)Cc3ccccc3)cn2)CC1	none (no result: TNAP act DEA)
CC(C)Oc1ccc(C(=O)Nc2ccc(N3CCCC3)cc2)cc1	M1 antag -2.1 | M1 antag conf 405 | mGluR4 antag inactive
C=CCN1C(=Nc2cccnc2)SCC1(O)c1ccc(C)cc1 (stereo not given)	M1 antag -2.2, S1P1 ag pot 77 | M1 antag conf 478 | mGluR4 antag inactive
COCCn1c(=N)c(C(=O)NCCc2ccc(OC)cc2)cc2c(=O)n3cccc(C)c3nc21	M1 antag -4.4 | M1 antag conf 311 | mGluR4 antag inactive
O=C(NC1CCCCCCC1)c1ccc2c(c1)N(Cc1ccc(F)cc1)C(=O)CS2=O (stereo not given)	none (no result: S1P3 ag, S1P1 ag pot)
CCOC(=O)c1[nH]c2cc(OC)c(OC)cc2c1NC(=O)c1ccc2c(c1)OCO2	none (no result: S1P3 ag, D1 allo mod, S1P1 ag pot)
Cn1c(=O)n(CCN2CCOCC2)c(=O)c2c1nc1n2CCN1c1ccccc1	none
C=CCOC(=O)C1C(=O)CC(C)(O)C(C(=O)OCC=C)C1c1ccc(OCC)cc1 (stereo not given)	none (no result: D1 allo mod)
C(=N\n1cnnc1)/c1ccc(-c2ccccc2)cc1	M1 antag -7.4 | M1 antag conf inactive | mGluR4 antag inactive
COc1ccc(-c2nnc(SCC(=O)N(Cc3ccccc3)C(C)(C)C)o2)cc1OC	none
CCOC(=O)c1[nH]c2ccc(OC)cc2c1NC(=O)CCN1CCc2ccccc2C1	M1 antag -3.1 (no result: D1 allo mod) | M1 antag conf 418 | mGluR4 antag inactive
CCOC(=O)CC1C(=O)NCCN1C(=O)Nc1ccccc1 (stereo not given)	M1 antag -2.2 | M1 antag conf inactive | mGluR4 antag inactive
CN1CCc2c(c3ccccc3n2Cc2ccccc2)C1	M1 antag -3.9 (no result: D1 allo mod) | M1 antag conf 231 | mGluR4 antag inactive
COC(=O)c1ccc(C2C(C(=O)OC(C)C)=C(C)N=C3SCCC(=O)N32)cc1 (stereo not given)	none
CCC1(C)Cc2ccccc2/C(=C/C(=O)N2CCCCC2)N1 (stereo not given)	M1 antag -2.7 | M1 antag conf 18 | mGluR4 antag inactive
Cc1cc(NC(=O)CSc2nnc(C)c(=O)[nH]2)no1	M1 antag -2.3 | M1 antag conf inactive | mGluR4 antag inactive
CCCOC(=O)c1ccc(NS(=O)(=O)c2cccs2)cc1	none
O=C(CCS(=O)(=O)c1ccc(Cl)cc1)OCC(=O)N1CCCCC1	none
Oc1c(C(c2ccco2)N2CCN(C(c3ccccc3)c3ccccc3)CC2)sc2ncnn12 (stereo not given)	M1 antag -3.4 | M1 antag conf 512 | mGluR4 antag inactive
Cc1nnc(SCC(=O)Nc2nccs2)s1	none
COc1ccc(NC(=O)c2ccc(CN3CCN(c4ccccc4)CC3)cc2)cc1OC	M1 antag -2.7 | M1 antag conf inactive | mGluR4 antag inactive
CCCn1c(NC(=O)C2COc3ccccc3O2)nc2ccccc21 (stereo not given)	none
O=C(Nc1ccc(N2CCOCC2)c(Cl)c1)c1ccco1	none
CCC(C)N(CCNC(=O)CC1Oc2ccccc2NC1=O)C1CCCCC1 (stereo not given)	M1 antag -11 | M1 antag conf 61 | mGluR4 antag inactive
CCSc1nc2ccccc2n1CC(=O)N1CCOCC1	none (no result: S1P3 ag, S1P1 ag pot)
CN(C(=O)c1cc2n(n1)C(C(F)(F)F)CC(c1ccco1)N2)c1ccccc1 (stereo not given)	M1 antag -2.9 | M1 antag conf inactive | mGluR4 antag inactive
